Experimental data taken from the array DNA melting data of Ke et al. (doi:10.1101/2024.01.08.574731).

Tests used:
[1] = melting temperature; fluorescence melt of hairpins on a sequencing array, two-state fit, raised by 9.35 °C to match UV melts; conditions: sodium 0.088 M
Summary of the method: (§1)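 On a sequenced MiSeq flow cell, library hairpins with annealed Cy3 and quencher oligos were imaged for Cy3 fluorescence in 2.5 °C steps up to 60 °C, in 50 mM Na-HEPES pH 8.0, 25 mM NaCl. Normalisation used pre-quench Cy3 and control constructs. Bootstrapped two-state fits gave melting temperature and folding enthalpy, combined by inverse variance across four replicates and with fitted temperatures raised by 9.35 °C to match UV melts.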

[2] = folding enthalpy; higher = less favourable; fluorescence melt of hairpins on a sequencing array, two-state fit; conditions: sodium 0.088 M
Summary of the method: as §1

AAACCGAAAGGTTT (((((....)))))
Tm [1]: 52.8 °C | folding enthalpy [2]: -20.7 kcal/mol

AAAGCGAAAGCTTT (((((....)))))
Tm [1]: 63.4 °C | folding enthalpy [2]: -15.5 kcal/mol

AACAAGAAATTGTT (((((....)))))
Tm [1]: 23.3 °C | folding enthalpy [2]: -7.18 kcal/mol

AACAGGAAACTGTT (((((....)))))
Tm [1]: 40.5 °C | folding enthalpy [2]: -14.7 kcal/mol

AACCAGAAATGGTT (((((....)))))
Tm [1]: 40.2 °C | folding enthalpy [2]: -14.8 kcal/mol

AACTGGAAACAGTT (((((....)))))
Tm [1]: 38.8 °C | folding enthalpy [2]: -16.8 kcal/mol

AAGTTGAAAAACTT (((((....)))))
Tm [1]: 35.4 °C | folding enthalpy [2]: -10.6 kcal/mol

AATCCGAAAGGATT (((((....)))))
Tm [1]: 52 °C | folding enthalpy [2]: -17.8 kcal/mol

AATCTGAAAAGATT (((((....)))))
Tm [1]: 34.7 °C | folding enthalpy [2]: -13.1 kcal/mol

ACAAAGAAATTTGT (((((....)))))
Tm [1]: 22.5 °C | folding enthalpy [2]: -6.26 kcal/mol

ACATGGAAACATGT (((((....)))))
Tm [1]: 45 °C | folding enthalpy [2]: -19.7 kcal/mol

ACCCTGAAAAGGGT (((((....)))))
Tm [1]: 53.2 °C | folding enthalpy [2]: -19.2 kcal/mol

ACGGGGAAACCCGT (((((....)))))
Tm [1]: 65.1 °C | folding enthalpy [2]: -17.3 kcal/mol

ACGGTGAAAACCGT (((((....)))))
Tm [1]: 55 °C | folding enthalpy [2]: -22.9 kcal/mol

ACGTGGAAACACGT (((((....)))))
Tm [1]: 55.5 °C | folding enthalpy [2]: -22 kcal/mol

ACTCCGAAAGGAGT (((((....)))))
Tm [1]: 68.8 °C | folding enthalpy [2]: -20.5 kcal/mol

ACTGAGAAATCAGT (((((....)))))
Tm [1]: 34.8 °C | folding enthalpy [2]: -19.8 kcal/mol

ACTGTGAAAACAGT (((((....)))))
Tm [1]: 46.1 °C | folding enthalpy [2]: -21.8 kcal/mol

AGACGGAAACGTCT (((((....)))))
Tm [1]: 53.5 °C | folding enthalpy [2]: -21.2 kcal/mol

AGACTGAAAAGTCT (((((....)))))
Tm [1]: 46 °C | folding enthalpy [2]: -16.9 kcal/mol

AGAGAGAAATCTCT (((((....)))))
Tm [1]: 23.2 °C | folding enthalpy [2]: -8.28 kcal/mol

AGCAAGAAATTGCT (((((....)))))
Tm [1]: 39.3 °C | folding enthalpy [2]: -16 kcal/mol

AGCCAGAAATGGCT (((((....)))))
Tm [1]: 54.4 °C | folding enthalpy [2]: -19.1 kcal/mol

AGGACGAAAGTCCT (((((....)))))
Tm [1]: 68.5 °C | folding enthalpy [2]: -20.3 kcal/mol

AGGAGGAAACTCCT (((((....)))))
Tm [1]: 45 °C | folding enthalpy [2]: -18.3 kcal/mol

AGGATGAAAATCCT (((((....)))))
Tm [1]: 41.6 °C | folding enthalpy [2]: -22.2 kcal/mol

AGGCAGAAATGCCT (((((....)))))
Tm [1]: 54.7 °C | folding enthalpy [2]: -17.6 kcal/mol

AGTAGCTGAAAAGTTACT ((((.((....)).))))
Tm [1]: 36 °C | folding enthalpy [2]: -20.2 kcal/mol

AGTCCGAAAGGACT (((((....)))))
Tm [1]: 68.1 °C | folding enthalpy [2]: -18.7 kcal/mol

AGTCTGAAAAGACT (((((....)))))
Tm [1]: 47 °C | folding enthalpy [2]: -19.6 kcal/mol

AGTGGGAAACCACT (((((....)))))
Tm [1]: 49.8 °C | folding enthalpy [2]: -19.5 kcal/mol

AGTGTGAAAACACT (((((....)))))
Tm [1]: 49.7 °C | folding enthalpy [2]: -19.5 kcal/mol

AGTTAGAAATAACT (((((....)))))
Tm [1]: 25.8 °C | folding enthalpy [2]: -9.79 kcal/mol

ATCGGGAAACCGAT (((((....)))))
Tm [1]: 50.2 °C | folding enthalpy [2]: -24.1 kcal/mol

ATCGTGAAAACGAT (((((....)))))
Tm [1]: 49.5 °C | folding enthalpy [2]: -19.6 kcal/mol

ATGGGGAAACCCAT (((((....)))))
Tm [1]: 47.3 °C | folding enthalpy [2]: -23.4 kcal/mol

ATGGTGAAAACCAT (((((....)))))
Tm [1]: 47.1 °C | folding enthalpy [2]: -21.6 kcal/mol

ATGTCGAAAGACAT (((((....)))))
Tm [1]: 53.5 °C | folding enthalpy [2]: -19.6 kcal/mol

ATTGGGAAACCAAT (((((....)))))
Tm [1]: 40.3 °C | folding enthalpy [2]: -16.9 kcal/mol

ATTTGGAAACAAAT (((((....)))))
Tm [1]: 34.4 °C | folding enthalpy [2]: -12.8 kcal/mol

CAAACCGAAAGGCTTG (((.((....)).)))
Tm [1]: 38.4 °C | folding enthalpy [2]: -27 kcal/mol

CAAACGAAAGTTTG (((((....)))))
Tm [1]: 53 °C | folding enthalpy [2]: -23 kcal/mol

CAAGGGAAACCTTG (((((....)))))
Tm [1]: 43.9 °C | folding enthalpy [2]: -27.8 kcal/mol

CAATGGAAACATTG (((((....)))))
Tm [1]: 40.6 °C | folding enthalpy [2]: -26 kcal/mol

CACGAGAAATCGTG (((((....)))))
Tm [1]: 50.6 °C | folding enthalpy [2]: -23.5 kcal/mol

CACGGGAAACCGTG (((((....)))))
Tm [1]: 58.8 °C | folding enthalpy [2]: -30.9 kcal/mol

CACTAGAAATAGTG (((((....)))))
Tm [1]: 37.2 °C | folding enthalpy [2]: -16.9 kcal/mol

CAGCTGAAAAGCTG (((((....)))))
Tm [1]: 58.6 °C | folding enthalpy [2]: -25.4 kcal/mol
